According to ChEMBL document CHEMBL1681760, “Further SAR study on 11-O-substituted aporphine analogues: identification of highly potent dopamine D3 receptor ligands” (Bioorg Med Chem, 2011):
pKi: −log10 of the molar value.

Experiments:
D(2) dopamine receptor [1] = biological target: T1, D(2) dopamine receptor (Homo sapiens, UniProt P14416); experiment: Displacement of [3H]spiperone from dopamine D2 receptor expressed in human HEK293 cells at 10 uM by liquid scintillation counter; format: cell-based
T1 sequence (P14416 whole entry): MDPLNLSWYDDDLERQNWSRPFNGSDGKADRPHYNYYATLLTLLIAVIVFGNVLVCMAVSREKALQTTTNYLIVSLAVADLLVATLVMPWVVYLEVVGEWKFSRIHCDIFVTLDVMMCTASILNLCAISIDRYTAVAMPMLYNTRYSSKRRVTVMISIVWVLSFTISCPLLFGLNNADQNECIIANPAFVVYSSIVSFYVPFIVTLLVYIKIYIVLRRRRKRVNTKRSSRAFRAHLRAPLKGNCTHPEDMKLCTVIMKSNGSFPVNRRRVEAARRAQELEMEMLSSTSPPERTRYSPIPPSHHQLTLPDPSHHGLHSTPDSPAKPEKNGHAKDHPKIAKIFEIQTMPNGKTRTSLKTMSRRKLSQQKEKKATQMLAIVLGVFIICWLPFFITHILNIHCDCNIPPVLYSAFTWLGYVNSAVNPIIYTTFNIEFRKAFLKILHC

D(3) dopamine receptor = D(3) dopamine receptor (Homo sapiens, UniProt P35462); experiment: Displacement of [3H]spiperone from dopamine D3 receptor expressed in human HEK293 cells by liquid scintillation counter; format: cell-based
Sequence of D(3) dopamine receptor (P35462 whole entry): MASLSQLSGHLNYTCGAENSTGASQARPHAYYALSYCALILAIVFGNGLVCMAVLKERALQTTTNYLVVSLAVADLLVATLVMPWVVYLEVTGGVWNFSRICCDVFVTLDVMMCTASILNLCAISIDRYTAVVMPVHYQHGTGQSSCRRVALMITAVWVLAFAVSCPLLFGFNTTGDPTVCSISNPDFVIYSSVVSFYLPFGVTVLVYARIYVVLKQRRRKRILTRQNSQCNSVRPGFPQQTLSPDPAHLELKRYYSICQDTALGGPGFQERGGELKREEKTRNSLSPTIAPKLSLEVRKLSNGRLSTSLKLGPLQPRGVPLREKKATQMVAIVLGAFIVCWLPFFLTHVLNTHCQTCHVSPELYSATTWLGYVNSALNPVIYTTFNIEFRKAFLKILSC
Procedure, shortened: (§1)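 Stably transfected HEK293 membranes, 15 µg per tube, in duplicate. Competed against [3H]spiperone with increasing compound concentrations from 1 nM. Buffer 50 mM Tris, 4 mM MgCl2, pH 7.4; 30 °C for 50 min. Unlabelled spiperone defined nonspecific binding. Stopped by rapid GF/B filtration and washing with cold 50 mM Tris/5 mM EDTA.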

D(1A) dopamine receptor [2] = biological target: T2, D(1A) dopamine receptor (Homo sapiens, UniProt P21728); experiment: Displacement of [3H]SCH23390 from dopamine D1 receptor expressed in human HEK293 cells at 10 uM by liquid scintillation counter; format: cell-based
T2 sequence (P21728 whole entry): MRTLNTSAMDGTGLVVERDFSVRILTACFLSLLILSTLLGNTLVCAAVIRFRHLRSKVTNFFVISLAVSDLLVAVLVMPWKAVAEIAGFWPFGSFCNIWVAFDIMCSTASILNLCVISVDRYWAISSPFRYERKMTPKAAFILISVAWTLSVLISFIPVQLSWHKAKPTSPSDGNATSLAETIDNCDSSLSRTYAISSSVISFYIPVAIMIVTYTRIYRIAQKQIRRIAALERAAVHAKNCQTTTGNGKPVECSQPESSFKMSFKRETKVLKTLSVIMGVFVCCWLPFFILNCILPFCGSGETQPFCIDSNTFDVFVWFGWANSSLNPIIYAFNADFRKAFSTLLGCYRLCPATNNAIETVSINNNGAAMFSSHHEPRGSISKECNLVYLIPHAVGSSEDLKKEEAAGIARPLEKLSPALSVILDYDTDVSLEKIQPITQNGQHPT

D(2) dopamine receptor [3] = biological target: T1, D(2) dopamine receptor; experiment: Displacement of [3H]spiperone from dopamine D2 receptor expressed in human HEK293 cells by liquid scintillation counter; format: cell-based; procedure, shortened: as §1
[4] = biological target: T3, 5-hydroxytryptamine receptor 1A (Homo sapiens, UniProt P08908); experiment: Displacement of [3H]8-OH-DPAT from 5-HT1A receptor expressed in CHO cells by liquid scintillation counter; format: cell-based
T3 sequence (P08908 whole entry): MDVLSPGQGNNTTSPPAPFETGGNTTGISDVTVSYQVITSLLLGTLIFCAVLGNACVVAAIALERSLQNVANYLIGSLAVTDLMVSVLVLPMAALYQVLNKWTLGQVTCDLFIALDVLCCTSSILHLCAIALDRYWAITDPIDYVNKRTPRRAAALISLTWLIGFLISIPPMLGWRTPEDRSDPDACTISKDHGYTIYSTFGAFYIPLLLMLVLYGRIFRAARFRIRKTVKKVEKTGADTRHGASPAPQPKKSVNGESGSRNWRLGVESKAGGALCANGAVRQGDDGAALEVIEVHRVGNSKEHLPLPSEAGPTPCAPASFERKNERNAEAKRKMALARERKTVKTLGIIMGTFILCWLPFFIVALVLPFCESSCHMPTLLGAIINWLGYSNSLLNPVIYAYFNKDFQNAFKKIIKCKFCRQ
Procedure, shortened: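 CHO cell membrane homogenates, 15 µg per tube, in duplicate tubes. Test compound at increasing concentrations from 1 nM with 0.7 nM [3H]8-OH-DPAT. Buffer 50 mM Tris, 4 mM MgCl2, pH 7.4. Incubated 50 min at 30 °C. Nonspecific binding defined with WAY100635. Stopped by GF/B filtration and cold Tris/EDTA wash.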

[5] = biological target: 5-hydroxytryptamine receptor 2A (Homo sapiens, UniProt P28223); experiment: Displacement of [3H]Ketanserin from 5-HT2A receptor expressed in CHO cells by liquid scintillation counter; format: cell-based
Sequence of 5-hydroxytryptamine receptor 2A (P28223 whole entry): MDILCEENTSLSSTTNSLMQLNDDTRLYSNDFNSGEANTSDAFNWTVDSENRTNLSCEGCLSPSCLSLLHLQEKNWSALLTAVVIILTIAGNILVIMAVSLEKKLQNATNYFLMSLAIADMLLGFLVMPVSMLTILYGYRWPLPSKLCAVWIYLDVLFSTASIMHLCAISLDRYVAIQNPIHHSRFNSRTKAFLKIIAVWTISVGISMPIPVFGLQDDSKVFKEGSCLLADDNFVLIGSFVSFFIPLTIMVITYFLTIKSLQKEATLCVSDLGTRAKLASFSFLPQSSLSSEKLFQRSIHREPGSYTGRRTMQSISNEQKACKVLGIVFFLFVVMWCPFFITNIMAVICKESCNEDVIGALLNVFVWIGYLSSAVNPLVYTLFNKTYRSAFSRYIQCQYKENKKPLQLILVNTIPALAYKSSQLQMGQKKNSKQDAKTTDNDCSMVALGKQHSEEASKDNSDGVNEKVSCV
Procedure, shortened: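 Duplicate incubations of CHO membranes (15 µg per tube) with [3H]Ketanserin and a rising compound series starting at 1 nM. Run in 50 mM Tris, 4 mM MgCl2, pH 7.4, at 30 °C for 50 min. Unlabelled ketanserin gave nonspecific binding. Bound counts retained on GF/B filters after cold-buffer washing.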

D(1A) dopamine receptor [6] = biological target: T2, D(1A) dopamine receptor; experiment: Displacement of [3H]SCH23390 from dopamine D1 receptor expressed in human HEK293 cells by liquid scintillation counter; format: cell-based
Procedure, shortened: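 Membranes from stably transfected HEK293 cells, 15 µg per tube, in duplicate. Incubated with [3H]SCH23390 and increasing compound concentrations from 1 nM. Buffer 50 mM Tris, 4 mM MgCl2, pH 7.4; 50 min at 30 °C. Nonspecific binding with unlabelled SCH23390. Reaction started by adding membranes and stopped by GF/B filtration.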

[7] = Selectivity ratio of Ki for 5-HT2A receptor to Ki for 5-HT1A receptor
[8] = Selectivity ratio of Ki for 5-HT1A receptor to Ki for dopamine D3 receptor

| SMILES | inhibition (D(2) dopamine receptor [1]) [%] | pKi (D(3) dopamine receptor) | inhibition (D(1A) dopamine receptor [2]) [%] | pKi (D(2) dopamine receptor [3]) | pKi [4] | pKi [5] | pKi (D(1A) dopamine receptor [6]) | Ratio [7] | Ratio [8] |
| --- | --- | --- | --- | --- | --- | --- | --- | --- | --- |
| CCCN1CCc2cccc3c2C1Cc1cccc(OCCCNCCCO)c1-3 (racemic) | 9 | 5.35 | 44 |  |  |  |  |  |  |
| CCCN1CCc2cccc3c2[C@@H]1Cc1cccc(OCc2cn(CCCCN4CCN(c5ccccc5OC)CC4)nn2)c1-3 |  | 8.10 | 66 | 6.53 |  |  |  |  |  |
| CCCN1CCc2cccc3c2C1Cc1cccc(OCCCCN2CCN(c4ccccc4OC)CC2)c1-3 (racemic) |  | 7.70 |  | 7.06 | 7.24 | 4.00 | 6.13 |  |  |
| CCCN1CCc2cccc3c2[C@H]1Cc1cccc(OCc2cn(CCCCN4CCN(c5ccccc5OC)CC4)nn2)c1-3 |  | 8.04 |  | 6.21 |  |  | 5.80 |  |  |
| CCCN1CCc2cccc3c2C1Cc1cccc(OCCCn2cc(CCN4CCN(c5ccccc5OC)CC4)nn2)c1-3 (racemic) |  | 8.94 | 64 | 5.13 | 8.12 | 6.61 |  | 32 | 6.6 |
| CCCN1CCc2cccc3c2[C@@H]1Cc1cccc(OCCCCN2CCN(c4ccccc4OC)CC2)c1-3 |  | 6.72 |  | 6.76 |  |  | 5.93 |  |  |
| CCCN1CCc2cccc3c2C1Cc1cccc(OCCCn2cc(CN4CCN(c5ccccc5OC)CC4)nn2)c1-3 (racemic) | 51 | 6.55 | 42 |  |  |  |  |  |  |
| C#CCOc1cccc2c1-c1cccc3c1C(C2)N(CCC)CC3 (racemic) | 28 | 5.62 |  |  |  |  |  |  |  |
| CCCN1CCc2cccc3c2[C@@H]1Cc1cccc(OCCCn2cc(CCN4CCN(c5ccccc5OC)CC4)nn2)c1-3 |  | 8.74 | 68 | 6.22 |  |  |  |  |  |
| CCCN1CCc2cccc3c2[C@H]1Cc1cccc(OCCCn2cc(CCN4CCN(c5ccccc5OC)CC4)nn2)c1-3 |  | 8.11 | 54 | 6.11 |  |  |  |  |  |
| CCCN1CCc2cccc3c2C1Cc1cccc(OCc2cn(CCN4CCN(c5ccccc5OC)CC4)nn2)c1-3 (racemic) | 19 | 7.36 | 35 |  |  |  |  |  |  |
| CCCN1CCc2cccc3c2C1Cc1cccc(OCc2cn(CCCN4CCN(c5ncccn5)CC4)nn2)c1-3 (racemic) | 13 | 6.27 | 32 |  |  |  |  |  |  |
| CCCN1CCc2cccc3c2[C@H]1Cc1cccc(OCCCCN2CCN(c4ccccc4OC)CC2)c1-3 |  | 7.63 |  | 6.85 |  |  | 5.88 |  |  |
| CCCN1CCc2cccc3c2C1Cc1cccc(OCCCN(CCCN2CCN(c4ccccc4OC)CC2)S(C)(=O)=O)c1-3 (racemic) |  | 6.99 |  | 6.40 |  |  | 6.04 |  |  |
| CCCN1CCc2cccc3c2C1Cc1cccc(OCc2cn(CCCN4CCN(c5ccccc5OC)CC4)nn2)c1-3 (racemic) |  | 7.68 | 67 | 5.92 |  |  |  |  |  |
| CCCN1CCc2cccc3c2C1Cc1cccc(OCCCn2cc(CCCCN4CCN(c5ccccc5OC)CC4)nn2)c1-3 (racemic) |  | 8.09 |  | 6.69 |  |  | 5.72 |  |  |
| CCCN1CCc2cccc3c2C1Cc1cccc(OCc2cn(CCCN4CCN(c5ccccc5)CC4)nn2)c1-3 (racemic) | 6 | 6.72 | 63 |  |  |  |  |  |  |
| CCCN1CCc2cccc3c2C1Cc1cccc(OCc2cn(CCCCN4CCN(c5ccccc5OC)CC4)nn2)c1-3 (racemic) |  | 8.57 |  | 6.18 | 8.01 | 6.76 | 5.57 | 18 | 3.6 |
| CCCN1CCc2cccc3c2C1Cc1cccc(OCc2cn(CCCN4CCN(c5cccc(Cl)c5Cl)CC4)nn2)c1-3 (racemic) | 40.5 | 7.46 |  |  |  |  | 5.70 |  |  |
| CCCN1CCc2cccc3c2C1Cc1cccc(OCCCn2cc(CCCN4CCN(c5ccccc5OC)CC4)nn2)c1-3 (racemic) | 18 | 8.09 | 14 |  |  |  |  |  |  |
